Series [1] is described as follows: (§1) Antiinflammatory activity in LPS-induced HEK-Blue hTLR4 cells assessed as reduction in alkaline phosphatase activity at 10 uM pretreated with compound for 0.5 hr followed by LPS induction and measured after 24 hrs. The format is functional, Homo sapiens. On the set-up: scale not given: the % may be the effect or the level left. Conditions: time 24.5 hrs. Put shortly: (§2)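 HEK-Blue-TLR4 cells (2×10^4/well, DMEM with 10% FBS) were grown for 24 h, then pretreated with compound or DMSO for 0.5 h. LPS was added at 0.5 µg/mL for 24 h. Supernatant ALP activity was read at 405 nm with a kit. Values are mean ± SEM of three independent experiments.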

A further series concerns HEK-Blue hTLR4. The description is as §1. Conditions: Homo sapiens, time 24.5 hrs. The class given is functional. Put shortly:
as §2

The nature of series [2]: Cmax in Sprague-Dawley rat at 10 mg/kg, po measured at 5 to 24 hrs by UPLC-MS/MS analysis. The format is ADME, organism-based. Also noted: dose 10 mg/kg, time 5-24 hrs, route po. Conditions: in vivo. Put shortly: (§3)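 Male SD rats (200 g ± 20 g, n = 6) were dosed orally by gavage at 10 mg/kg, suspended in CMC-Na with DMSO (<0.1%). Tail-vein blood was drawn at 5 min, 15 min, 30 min, 1, 2, 4, 6, 9, 12 and 24 h and centrifuged. Plasma supernatant was precipitated with an equal volume of acetonitrile and run on UPLC-MS/MS. Parameters came from a non-compartmental fit.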

For series [3], the system named is RAW264.7. The series is described as follows: Antiinflammatory activity in LPS-induced mouse RAW264.7 cells assessed as decrease in LPS-induced IL-6 secretion pretreated for 30 mins followed by LPS-induction and measured after 24 hrs by ELISA analysis. The format is functional, cell-based. Put shortly:
(§4)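 RAW 264.7 macrophages were pretreated for 30 min with 1–10 µM compound or DMSO vehicle, then stimulated with LPS (0.5 µg/mL). After 24 h, supernatant IL-6 and TNF-α were measured by ELISA. Results are mean ± SEM of triplicates, expressed as percent of the LPS group, with Student's t-test.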

The test system of series [4] is Mus musculus. The series can be described thus: Antiinflammatory activity in LPS-induced C57BL/6 mouse acute lung injury model assessed as decrease in total protein level at 5 mg/kg, po administered every 12 hrs for 36 hrs followed by LPS-induction for 12 hrs and measured at 6 hrs post LPS challenge. The format is functional, organism-based. The following applies: time 54.0 hrs. A digest of the protocol:
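Same C57BL/6 regimen: 5 mg/kg oral in 0.5% CMC-Na every 12 h for 36 h, then intratracheal LPS 5 mg/kg 12 h later, with sacrifice at 6 h. BALF was collected by rinsing the left lung with saline 4 times and centrifuged (1000 rpm, 4 °C, 10 min). Supernatant protein was measured by BCA assay.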

Series [5] in a line: AUC (0 to t) in Sprague-Dawley rat at 10 mg/kg, po measured at 5 to 24 hrs by UPLC-MS/MS analysis. The format is ADME, organism-based. On the set-up: dose 10 mg/kg, time upper 24 hrs, time lower 5 hrs, route po. Conditions: in vivo. A digest of the protocol:
as §3

In series [6] the test system is Mus musculus. The series can be described thus: In vivo Inhibition of NF-kappaB signalling pathway in mouse C57BL/6 lung assessed as decrease in phosphorylated p65 level at 5 mg/kg, po measured for 6 hrs by Western blot analysis. The class given is functional, organism-based. A digest of the protocol: (§5)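 In the C57BL/6 ALI model (5 mg/kg oral every 12 h for 36 h, then intratracheal LPS 5 mg/kg, sacrifice at 6 h), lung tissue was lysed in RIPA buffer with PMSF and protein was quantified by Bradford. Samples were run on 10% SDS-PAGE and immunoblotted for p65, phospho-p65 and IκB, with GAPDH as reference.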

Series [7] in a line: Acute toxicity in ICR mouse assessed as pathological changes in kidney at 1000 to 1500 mg/kg, IG measured after 10 days by H and E staining method. The class given is organism-based. Conditions: in vivo, po, 240 h, dose 1000-1500 mg/kg, time 10 day. A digest of the protocol: (§6)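 ICR mice (27 g ± 1 g; n = 24 total) given a single oral gavage dose on day 1 in CMC-Na with DMSO (<0.1%), dosing solution 50 mg/mL. Untreated mice served as controls. After 10 days, mice were sacrificed under general anaesthesia. Heart, liver, lung, spleen and kidney were harvested for H&E pathology.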

Series [8] deals with Mus musculus. The series is described as follows: Antiinflammatory activity in LPS-induced C57BL/6 mouse acute lung injury model assessed as decrease in […] TNF-alpha mRNA expression level at 5 mg/kg, po administered every 12 hrs for 36 hrs followed by LPS-induction for 12 hrs and measured at 6 hrs post LPS challenge by q-RTPCR analysis. The class given is functional, organism-based. Conditions: time 54.0 hrs. A digest of the protocol:
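C57BL/6 mice (8 per group) were gavaged with 5 mg/kg in 0.5% CMC-Na every 12 h for 36 h. LPS (5 mg/kg) was instilled intratracheally 12 h after the last dose. Mice were euthanized 6 h later and lung TNF-α mRNA was measured by real-time qRT-PCR.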

Series [9] is described as follows: AUC (0 to infinity) in Sprague-Dawley rat at 10 mg/kg, po measured at 5 to 24 hrs by UPLC-MS/MS analysis. The format is ADME, organism-based. On the set-up: time lower 5 hrs, dose 10 mg/kg, time upper 24 hrs, route po. Conditions: in vivo. A digest of the protocol:
as §3

Series [10] is described as follows: Acute toxicity in ICR mouse assessed as pathological changes in liver at 1000 to 1500 mg/kg, IG measured after 10 days by H and E staining method. Conditions: in vivo, po, 240 h, dose 1000-1500 mg/kg, time 10 day. The format is organism-based. A digest of the protocol: as §6
Another series is filed under the species Homo sapiens. The series is described as follows: Binding affinity to human recombinant MD-2 assessed as reduction in binding of LPS to MD-2 at 1 uM by ELISA analysis.
The nature of series [11]: Tmax in Sprague-Dawley rat at 10 mg/kg, po measured at 5 to 24 hrs by UPLC-MS/MS analysis. The class given is ADME, organism-based. Conditions: in vivo, time 5-24 hrs. A digest of the protocol:
as §3

Series [12] in a line: Toxicity in C57BL/6 mouse assessed as histopathological changes in lung at 5 mg/kg, po measured at 6 hrs by H and E staining analysis. The class given is organism-based. The following applies: in vivo. Put shortly:
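Lungs from C57BL/6 mice given 5 mg/kg orally every 12 h for 36 h, then intratracheal LPS 5 mg/kg and sacrificed 6 h later, were fixed in 4% PFA, paraffin-embedded and stained with H&E.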

Series [13] has as its system RAW264.7. The series can be described thus: Antiinflammatory activity in LPS-induced mouse RAW264.7 cells assessed as decrease in LPS-induced TNF-alpha secretion pretreated for 30 mins followed by LPS-induction and measured after 24 hrs by ELISA analysis. The format is functional, cell-based. Put shortly: as §4
Series [14] relates to Mus musculus. The series can be described thus: Antiinflammatory activity in LPS-induced C57BL/6 mouse acute lung injury model assessed as decrease in BALF ALP level at 5 mg/kg, po administered every 12 hrs for 36 hrs followed by LPS-induction for 12 hrs and measured at 6 hrs post LPS challenge by ELISA analysis. The following applies: time 54.0 hrs.
Series [15] can be described thus: Acute toxicity in ICR mouse assessed as pathological changes in heart at 1000 to 1500 mg/kg, IG measured after 10 days by H and E staining method. The format is organism-based. The following applies: in vivo, po, 240 h, dose 1000-1500 mg/kg, time 10 day. A digest of the protocol: as §6
A short description of series [16]: Acute toxicity in ICR mouse assessed as pathological changes in spleen at 1000 to 1500 mg/kg, IG measured after 10 days by H and E staining method. The class given is organism-based. The following applies: in vivo, po, 240 h, dose 1000-1500 mg/kg, time 10 day. A digest of the protocol: as §6
Series [17] in a line: Acute toxicity in ICR mouse assessed as pathological changes in lung at 1000 to 1500 mg/kg, IG measured after 10 days by H and E staining method. Conditions: in vivo, po, 240 h, dose 1000-1500 mg/kg, time 10 day. The class given is organism-based. A digest of the protocol:
as §6

The nature of series [18]: Half life in Sprague-Dawley rat at 10 mg/kg, po measured at 5 to 24 hrs by UPLC-MS/MS analysis. The format is ADME, organism-based. Conditions: in vivo, time 5-24 hrs. A digest of the protocol:
as §3

Series [19] relates to Mus musculus. The series is described as follows: In vivo Inhibition of NF-kappaB signalling pathway in mouse C57BL/6 lung assessed as upregulation of IkappaBalpha protein expression at 5 mg/kg, po measured for 6 hrs by Western blot analysis. The class given is functional, organism-based. A digest of the protocol: as §5
The test system of series [20] is RAW264.7. The series can be described thus: Binding affinity to MD-2 in mouse RAW264.7 cells assessed as reduction in LPS/MD-2/TLR4 polymers formation incubated for 12 hrs by immunoprecipitation assay. The format is cell-based.

The source made the active and inactive calls. The calls are words filed in the database; no cut-off is given here.

With `O=C(/C=C/c1ccc(OCc2ccc(F)cc2)cc1)Nc1nccs1`, the Activity in series [1] worked out at 12.05%.
As for `O=C(/C=C/c1ccc(OCc2ccc(F)cc2)cc1)Nc1nc2ccccc2[nH]1`, the Activity in [1] is recorded as 29.65%.
Same read-out and setting: as for `O=C(/C=C/c1ccc(OCc2cccc(F)c2)cc1)Nc1nc2ccccc2[nH]1`, the figure is 55.45%; as for `O=C(O)/C=C/c1ccccc1` [CINNAMIC ACID], 9.51%.
Same read-out and setting: the figure for `O=C(/C=C/c1ccc(OCc2ccc3ccccc3c2)cc1)Nc1nccs1` is 3.63%.
`COc1ccc(COc2ccc(/C=C/C(=O)Nc3nccs3)cc2)cc1`: the result with HEK-Blue hTLR4 was inactive.
As to `Cc1cccc(COc2ccc(/C=C/C(=O)Nc3nccs3)cc2)c1`, the Activity in [1] was determined as 2.28%.
On to `Cc1ccc(COc2ccc(/C=C/C(=O)Nc3nc4ccccc4[nH]3)cc2)cc1`, for which the Activity in series [1] is 43.08%.
In the case of `Cc1ccc(COc2ccc(/C=C/C(=O)Nc3nccs3)cc2)cc1`, the Activity in series [1] came to 15.31%.
`O=C(/C=C/c1ccc(OCc2ccc3ccccc3c2)cc1)Nc1nc2ccccc2s1`: the Activity in series [1] is on record as 14.17%.
For the compound `Cc1ccc(COc2ccc(/C=C/C(=O)Nc3nc4ccccc4s3)cc2)cc1`, the outcome in the series on HEK-Blue hTLR4 was inactive.
Regarding `O=C(/C=C/c1ccc(OCc2cccc(F)c2)cc1)Nc1nccs1`, the Activity in [1] stood at 7.66%.
For `CC(C)c1ccc(COc2ccc(/C=C/C(=O)Nc3nccs3)cc2)cc1`, the result with HEK-Blue hTLR4 was inactive.
`O=C(/C=C/c1ccc(OCc2c(Cl)cccc2Cl)cc1)Nc1nc2ccccc2s1`: the Activity in series [1] came out at 11.99%.
With `O=C(/C=C/c1ccc(OCc2cccc(Cl)c2)cc1)Nc1nc2ccccc2s1`, the result in the series on HEK-Blue hTLR4 was inactive.
In the case of `O=C(/C=C/c1ccc(OCc2cccc(Cl)c2)cc1)Nc1nc2ccccc2[nH]1`, the Activity in series [1] was 41.13%.
For `O=C(/C=C/c1ccc(OCc2ccc(F)cc2)cc1)Nc1nc2ccccc2s1`, in [1], the Activity worked out at 12.84%.
With `O=C(/C=C/c1ccc(OCc2cccc(Cl)c2)cc1)Nc1nccs1`, the outcome with HEK-Blue hTLR4 was inactive.
On to `O=C(/C=C/c1ccc(OCc2c(Cl)cccc2Cl)cc1)Nc1nccs1`, for which, in [1], the Activity stood at 8.16%.
Same read-out and setting: as for `CC(C)c1ccc(COc2ccc(/C=C/C(=O)Nc3nc4ccccc4s3)cc2)cc1`, the figure is 14.04%; as for `O=C(/C=C/c1ccc(OCc2ccc3ccccc3c2)cc1)Nc1nc2ccccc2[nH]1`, 9.07%.
As for `O=C(/C=C/c1ccc(OCc2cccc(F)c2)cc1)Nc1nc2ccccc2s1`, the Activity in series [1] worked out at 19%.
On the same count and under the same terms, the figure for `COc1ccc(COc2ccc(/C=C/C(=O)Nc3nc4ccccc4s3)cc2)cc1` is 16.39%; for `Cc1cccc(COc2ccc(/C=C/C(=O)Nc3nc4ccccc4s3)cc2)c1` it is 9.26%.
Turning to `COc1cccc(COc2ccc(/C=C/C(=O)Nc3nc4ccccc4s3)cc2)c1`, the Activity in [1] worked out at 14.12%.
Consider `COc1cccc(COc2ccc(/C=C/C(=O)Nc3nccs3)cc2)c1`, for which the result with HEK-Blue hTLR4 was inactive.
With `O=C(/C=C/c1ccc(OCc2c(Cl)cccc2Cl)cc1)Nc1nc2ccccc2[nH]1`, the Activity in [1] is 19.64%.
The compound `COc1cccc(COc2ccc(/C=C/C(=O)Nc3nc4ccccc4[nH]3)cc2)c1` came in with a Cmax in series [2] of 163 ng/mL. The IC50 came out at 2.58 µM with RAW264.7 [3] and 8.41 µM in the series with RAW264.7 [13]. For the same compound, the Activity entry in the series with RAW264.7 [3] (dose 1-10 µM, time 24.5 hrs) was “Dose-Dependent Effect”; in [7] it was “Non-Toxic”; in series [10], “Non-Toxic”; in [12], “Non-Toxic”; in the series with RAW264.7 [13] (dose 1-10 µM, time 24.5 hrs) it was “Dose-Dependent Effect”; in series [1], 64.3%. Also, the Activity entry in series [15], in series [16] and in series [17] was “Non-Toxic” each time. In addition, the outcome in the series on Mus musculus [4], in the series with Mus musculus [8], in the series listed under Homo sapiens, with Mus musculus [14], with Mus musculus [19] and in the series on RAW264.7 [20] was Active. Besides, the AUC(0-t) in series [5] stood at 462 ng·h/mL. In the series on Mus musculus [6], the inhibition entry was “Active”. For the same compound, the AUC(0-inf) in [9] was 465 ng·h/mL. Also, in series [11], the Tmax came out at 3.5 h. Moreover, in [18], the half-life was 4.25 h.
